Assay results pooled from the literature.
Cell line: A549
Observed: cell growth or viability

CC1=C(O)C(=O)C=C2C1=CC=C1[C@@]2(C)CC[C@@]2(C)[C@@H]3C[C@](C)(C(=O)OCCCn4cc(C=O)c5ccccc54)CC[C@]3(C)CC[C@]12C
IC50 (MTT; 48 h): 7830 nM

CC[C@@]1(OC(=O)[C@@H](N)CCSC)C(=O)OCc2c1cc1n(c2=O)Cc2cc3cc4c(cc3nc2-1)OCO4
IC50 (MTT): 85 nM

CCCCCCCC(=O)SCC/C=C/[C@@H]1CC(=O)NCc2nc(cs2)C2=N[C@@](C)(CS2)C(=O)N[C@@H](C(C)C)C(=O)O1
IC50 (resazurin; 48 h): 3.8 nM

O=C(N/N=C1\C(=O)N(Cc2ccccc2)c2ccccc21)c1cc2ccccc2[nH]1
IC50: 1060 nM

CC[C@@]1(OC(=O)[C@H](C)N)C(=O)OCc2c1cc1n(c2=O)Cc2cc3cc4c(cc3nc2-1)OCO4
IC50 (MTT): 40 nM

O=C(N/N=C1\C(=O)N(Cc2ccc(Cl)cc2)c2ccccc21)c1cc2ccccc2[nH]1
IC50: 1050 nM

Nc1cc(Br)c(Br)cc1N
IC50 (72 h): 75000 nM

COc1c2c(cc3c1OCO3)[C@]13C=C[C@H](OC)C[C@@H]1[N@](C2)C[C@H]3OC(=O)c1ccco1
IC50 (WST-1): > 10000 nM

CC[C@@]1(OC(=O)C(C)c2ccc(CC(C)C)cc2)C(=O)OCc2c1cc1n(c2=O)Cc2cc3cc4c(cc3nc2-1)OCO4 (stereo partly shown)
IC50 (MTT): > 5000 nM

COc1ccc2c(c1)[nH]c1c(C)nccc12
IC50 (MTT; 72 h): 19400 nM

Nc1cc(Cl)c(Cl)cc1N
IC50 (72 h): 120000 nM

CC[C@H](C)[C@H](N)C(=O)O[C@]1(CC)C(=O)OCc2c1cc1n(c2=O)Cc2cc3cc4c(cc3nc2-1)OCO4
IC50 (MTT): 77 nM

CC1=CC(=O)c2c(O)cccc2C1=O
IC50 (SRB): 2820 nM

Cc1ccc(CN2C(=O)/C(=N\NC(=O)c3cc4ccccc4[nH]3)c3ccccc32)cc1
IC50: 640 nM

CC[C@@]1(OC(=O)CN)C(=O)OCc2c1cc1n(c2=O)Cc2cc3cc4c(cc3nc2-1)OCO4
IC50 (MTT): 29 nM

O=C(N/N=C1\C(=O)N(Cc2ccccc2)c2ccc(Cl)cc21)c1cc2ccccc2[nH]1
IC50 (imaging; 48 h): 1380 nM

CCC1(OC(=O)C(C)c2ccc3cc(OC)ccc3c2)C(=O)OCc2c1cc1n(c2=O)Cc2cc3cc4c(cc3nc2-1)OCO4 (stereo not shown)
IC50 (MTT): 471 nM

N#Cc1ccc(CN2C(=O)/C(=N\NC(=O)c3cc4ccccc4[nH]3)c3ccccc32)cc1
IC50: 2130 nM

N.N.[Cl][Pt][Cl]
IC50 (resazurin; 72 h): 3400 nM
